Results taken from ChEMBL document CHEMBL4513216, “Probing the Open Global Health Chemical Diversity Library for Multistage-Active Starting Points for Next-Generation Antimalarials” (ACS Infect Dis, 2020).

Assay: Toxicity liver stage against HepG2, at 10uM
Type: cell-based
Parameters: test concentration 10 uM, cell line HepG2-A16-CD81EGFP
Conditions: human, HepG2-A16-CD81EGFP cells; read-out: INHIBITION
Procedure, shortened: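 Uninfected HepG2-A16-CD81EGFP cells, 3 × 10^3 per well, 1536-well, plated on prespotted compound at 10 μM final, parasite-free screening media added to match infected plates; puromycin 10 μM positive, DMSO 0.5% negative; run in parallel with 48 h PbLuc assay at 37 °C, 5% CO2; viability by CellTiter-Glo luminescence, normalized to controls.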

Row | SMILES | cytotoxicity at 10 µM
1 | CCNc1nnc(CCn2nc(C)c(Br)c2C)s1 | 2.14%
2 | O=C1N(Cc2cccnc2)C[C@H]2CN(S(=O)(=O)c3ccccc3)CCN12 | 1.08%
3 | CCn1cc(-c2nn3c(C(C)C)nnc3s2)c(C)n1 | -14.6%
4 | CC(C)CC1SCC(=O)Nc2c1cnn2C1CCCC1 (stereo not given) | -2.17%
5 | CC(C)n1ncc2c1NC(=O)CSC2C(F)(F)F (stereo not given) | -11.1%
6 | CCCS(=O)(=O)N1CCN(c2ccc3nnc(CC)n3n2)CC1 | 8.75%
7 | Cc1noc(-c2ccc(N3CCCC(C(N)=O)C3)nc2)n1 (stereo not given) | 9.36%
8 | CC(C)C(=O)NC1COC2(CCN(C(=O)c3ccc[nH]3)CC2)C1 (stereo not given) | 6.15%
9 | O=C1C[C@H]2[C@@H](CCN2C(=O)Cc2cccs2)N1CC1CC1 | 3.2%
10 | CN1C(=O)CCCC12CCCN(C(=O)c1ccc3c(c1)OCO3)C2 (stereo not given) | 0.758%
11 | Cc1cccc(N2CCCC3(C2)CN(S(C)(=O)=O)CCO3)c1 (stereo not given) | 10.2%
12 | COCCN1C(=O)CC[C@@H]2[C@H]1CCN2C(=O)N(C)C | 10.7%
13 | CCS(=O)(=O)N1Cc2nccn2CC(CN2CCCC2)C1 (stereo not given) | -124%
14 | CC(C)NC(=O)c1cc2c(nc1N(C)C)CCN(S(=O)(=O)C1CC1)CC2 | -149%
15 | O=c1c(S(=O)(=O)N2CCCCC2)cccn1Cc1cccnc1 | -2.56%
16 | CCSC1=Nc2c(cnn2-c2ccc(Cl)cc2)C2=NCCCN12 | 8.49%
17 | O=C(NCCc1c[nH]cn1)c1ccc2c(c1)C(=O)N(C1CC1)C2=O | 11.7%
18 | CC(C)(C)n1ncc2c1NC(=O)CC2c1ccsc1 (stereo not given) | 20.4%
19 | CN(C)Cc1nn(C)c2c1CCN(S(=O)(=O)c1cccs1)C2 | 4.52%
20 | COc1cccc(CNCc2ccc(F)cc2Cl)c1O | -3.3%
21 | COc1ccc(-c2cc(C3(O)CCOC(C)(C)C3)on2)cc1 (stereo not given) | -3.12%
22 | Cc1nc(N2CCN(C(=O)C3CC3)CC2)c2c(n1)c(C)nn2C | 5.42%

Row | SMILES | cytotoxicity at 10 µM
23 | Cc1n[nH]c(C)c1-c1cnc(CC2CCCN(S(C)(=O)=O)C2)cn1 (stereo not given) | -7.3%
24 | CN1CCCCC[C@@H]2[C@@H]1[C@H](c1ccccc1)CN2C(=O)c1ccccn1 | -24.5%
25 | Cc1cc(F)cc2c(NCC(C)(C)C(N)=O)c(C#N)cnc12 | -3.25%
26 | COC(=O)c1ccc(C(=O)N2CCc3c(ncn3C3CC3)C2)cc1 | -3.34%
27 | O=C(Nc1cccc(F)c1)N1CCC(CO)(Nc2ccccc2)CC1 | -5.04%
28 | CSCC(C)NS(=O)(=O)c1ccc(C)c(N(C)C)c1 (stereo not given) | -3.25%
29 | CC(C)(C)OC(=O)NCC1CCN(C(=O)c2cc(Cl)c[nH]2)CC1 | -3.26%
30 | CC(C)CC(=O)N1Cc2ccccc2CC1C(=O)Nc1nncs1 (stereo not given) | -154%
31 | COc1ccccc1NC(=O)CCNC(=O)c1ccoc1 | 1.66%
32 | CC(C)CN(CC(F)(F)F)S(=O)(=O)c1cc(C(N)=O)n(C)c1 | -3.22%
33 | Cc1c(F)cccc1S(=O)(=O)N(C)CC(C)O (stereo not given) | 4.98%
34 | Cc1cnn(CCNCC(=O)Nc2ccc(Br)cn2)c1 | 1.9%
35 | CCOc1cc(NC(=O)N2CCC3(CCOCC3)C2)ccc1C | 2.89%
36 | CC1CCc2sc(C(=O)Nc3cnn(C)c3)cc2C1 (stereo not given) | 9.48%
37 | CC(C)c1csc(NC(=O)NC2CCCN(c3cnn(C)c3)C2)n1 (stereo not given) | 15%
38 | CC1CN(C)c2ccccc2CN1C(=O)c1cc(C#N)cn1C (stereo not given) | 14.6%
39 | COC(=O)c1ccc(N2CCN(C(=O)C(C)C)C(C)C2)cc1 (stereo not given) | -10.4%
40 | Cc1ccc(C(=O)N(Cc2ccc(F)cc2)C2CC2)c(=O)[nH]1 | -1.4%
41 | COc1c(C)cnc(CNC(=O)c2cc(C)nc3onc(C)c23)c1C | -0.947%
42 | CCOCCC1(CNC(=O)c2ccncc2)CCC1 | 4.11%
43 | O=C(NCc1cccc(N2CC=CC2)c1)NC1CC1 | 9.34%
44 | COc1ncccc1CNC(=O)C1=NN(c2ccccc2)C(=O)CN1 | 2.54%

Row | SMILES | cytotoxicity at 10 µM
45 | CCOC1CCN(C(=O)c2cc(-c3ccc(Cl)cc3)on2)CC1 | -5.08%
46 | Cc1cccc(C)c1OCC(=O)Nc1cccn(C)c1=O | 4.08%
47 | COC(=O)NCC(=O)NC1CC(C)(C)Cc2oc(C)cc21 (stereo not given) | -20.8%
48 | O=C(c1nccc2ccccc12)N(Cc1ccco1)CC1CCCO1 (stereo not given) | -6.25%
49 | CN(Cc1cnn(C)c1)C(=O)C1COCC(=O)N1Cc1ccccc1 (stereo not given) | -4.33%
50 | CC(C)(O)CN1CCN(C(=O)COCC2CC2)CC1 | -9.17%
51 | Cc1csc(N2CCCN(C(=O)c3ccsc3)CC2)n1 | 5.28%
52 | CC1CN(c2ccc(CNC(=O)NCc3ccoc3)cn2)CCO1 (stereo not given) | 4.38%
53 | C=C(C)CN1CCC(Nc2nc(C)ns2)CC1 | -8.39%
54 | COc1ccc(CCN(C)C(=O)c2cc(C(C)=O)c[nH]2)cc1OC | 5.38%
55 | CC(C)C(=O)N(C)Cc1nnc2n1CCCCC2 | -8.2%
56 | CCc1cnc(N2CCN(Cc3ccon3)CC2)s1 | 1.16%
57 | CC(CO)(NC(=O)NCCc1ccc(Br)s1)C1CC1 (stereo not given) | -2.43%
58 | CC(C)N(Cc1cccnc1)C(=O)CCSc1ccc(C#N)cc1 | 27.1%
59 | COCCNC(=O)Nc1ccc(-c2nc(C(C)C)no2)cc1 | 0.0793%
60 | CCCNC(=O)CN1CCOC(c2ccc(Br)cc2)C1 (stereo not given) | -2.56%
61 | Cc1cnn(CCNCc2ccc(OCc3csc(C)n3)cc2)c1 | -6.32%
62 | O=C(NCc1cccnc1N1CCc2ccccc2C1)c1cc(=O)[nH][nH]1 | 6.99%
63 | CN(Cc1ccc(C2CC(=O)Nc3n[nH]cc32)o1)S(C)(=O)=O (stereo not given) | -13.8%
64 | O=C1N(CCCc2ccccc2)CCCC1(O)CN1CCC(CO)CC1 (stereo not given) | -10.5%
65 | OC[C@H]1CN(Cc2c(Cl)cncc2Cl)C[C@H]1CN1CCOCC1 | -107%
66 | COc1nc2c(cc1C(=O)NC(C)Cc1cc(C)n[nH]1)CCC2 (stereo not given) | -137%

Row | SMILES | cytotoxicity at 10 µM
67 | CN1C(=O)CC(C(=O)O)C12CCN(Cc1ccc(F)c(Cl)c1)CC2 (stereo not given) | 0.998%
68 | CCSc1ncc(CN2CCN(c3ncc(C)c(N)n3)CC2)cn1 | -4.65%
69 | Cc1cc(CNC(=O)C2CCN(CC(N)=O)CC2)cc(C)n1 | -3.06%
70 | CN(CCc1noc(C2CC2)n1)C(=O)CN1C(=O)COc2ccccc21 | -141%
71 | C[C@@H]1CN(C2(C(=O)N3CCNCC3)Cc3ccccc3C2)C[C@H](C)O1 | -4.17%
72 | Cc1cc(N(C)CCCn2cccn2)nc(-c2cccnc2)n1 | 16.3%
73 | CCCC1(CO)CCCN(Cc2ncccn2)C1 (stereo not given) | -1.89%
74 | CCn1c(C2CCCN(Cc3ccc(F)cc3Cl)C2)nn(C)c1=O (stereo not given) | -2.75%
75 | CCn1c(N)nc2cc(C(=O)N3CCC(N4CCCC4)CC3)cnc21 | -1.56%
76 | CN1CCC(c2nnc(CN3CCCC3)n2C2CC2)CC1 | -11.4%
77 | COc1cc(N2CCCC(c3nccn3Cc3cscn3)C2)nc(N)n1 (stereo not given) | -4.66%
78 | COc1ccccc1C1CNC(=O)c2nc(-c3cnn(C)c3)[nH]c2C1 (stereo not given) | -5.33%
79 | CC(C)C(Sc1nncn1C1CC1)C(=O)NCc1cccnc1 (stereo not given) | -6.86%
80 | CC(C)(NCC(=O)NCC1CC1)c1ccc2c(c1)OCCO2 | -9.8%
81 | Cc1ncc(CN2CCCC(c3cc(C(N)=O)[nH]n3)C2)s1 (stereo not given) | -27.7%
82 | Cc1cccc(OCCC(=O)NCC2CN(C)CCO2)c1C (stereo not given) | -6.3%
83 | Cc1n[nH]c(=O)c(C(=O)N2CCN(CCc3cccs3)CC2)c1C | -6.22%
84 | CC(C)Cc1cc(C(=O)NCCN2CCCS2(=O)=O)[nH]n1 | -7.39%
85 | CC(C)Cn1cc(NC(=O)N2CCCC2)cn1 | -5.28%
86 | COCCCNC(=O)Nc1ccc(-n2cncn2)c(C(F)(F)F)c1 | -6.98%
87 | CC(C)c1ccc(OCCC(=O)N2CCC(C(=O)N(C)C)CC2)cc1 | -17.5%
88 | CS(=O)(=O)CCN1CCCC1c1noc(C2CC2)n1 (stereo not given) | -6.82%

Row | SMILES | cytotoxicity at 10 µM
89 | CC(C)(C)c1n[nH]c(C2CN(Cc3nnc(C4CCC4)o3)CCO2)n1 (stereo not given) | -8.24%
90 | COc1cccc2cc(CNC(=O)N3CCC(C(N)=O)CC3)oc12 | -6.13%
91 | CCC(C#N)NC(=O)c1cc(Br)c2c(c1)OCCO2 (stereo not given) | -15.7%
92 | Cc1nnc(CN2CCCC(c3noc(C4CC4)n3)C2)o1 (stereo not given) | -16%
93 | CC(O)(CN1CCC(O)CC1)c1cccc(C(F)(F)F)c1 (stereo not given) | -0.0552%
94 | CCCc1noc(CNC2CCCN(Cc3noc(C4CC4)n3)C2)n1 (stereo not given) | -13.5%
95 | CCOCc1cc(CN2CCn3c(CO)nnc3C2)ccc1OC | -37.2%
96 | Cc1ccc(CN2C[C@@H]3[C@@H](C(=O)NCC(C)C)CCS(=O)(=O)[C@@H]3C2)cc1 | 0.793%
97 | COCC1c2c(cnn2CC2CC2)CCN1Cc1ccsc1 (stereo not given) | 6.75%
98 | O=C(COC[C@H]1CC[C@H]2[C@H](CCN2c2ccccn2)O1)N1CCCC1 | 0.748%
99 | CN(C)CCN1C(=O)CCC12CCCN(C(=O)C1CC=CC1)CC2 (stereo not given) | 3.7%
100 | CCn1nc(C)cc1C(=O)N1C[C@H]2CCC[C@@]2(COc2ccccn2)C1 | 0.529%
101 | CCN1CCC2(CN(C(=O)N(C)C)CC23CCN(CC2CC2)CC3)C1=O (stereo not given) | 0.199%
102 | Cn1ccnc1CN1CCC2(CC1)CCN(Cc1ccoc1)C2 | -6.08%
103 | Cc1ccc(CN2Cc3nnn(C)c3C(COCc3ccccn3)C2)s1 (stereo not given) | 7.8%
104 | Cc1nc(CN2C(=O)CCC23CCN(c2ncccn2)CC3)cs1 | -7.71%
105 | Cn1cccc1C(=O)N[C@@H]1CN(Cc2ccsc2)[C@@H]2COC[C@@H]21 | 9.9%
106 | CC(=O)N(C)Cc1nn(C)c2c1CN(Cc1ccsc1)C2 | -134%
107 | CCn1cc(-n2cc3nc(N4CCOCC4)[nH]cc-3c2=O)cn1 | 3.43%
108 | CCCn1nccc1NC(=O)CN1CCn2c(nnc2C2CC2)C1 | -8%
109 | COC(=O)Cn1c(=O)[nH]c2cn(-c3ccc(Br)cc3)c(=O)n21 | 1.4%
110 | COCc1cccc(C(=O)N2C[C@@H]3CC[C@H]2CN(Cc2cscn2)C3)n1 | 5.01%
